Results: ChEMBL document CHEMBL4177583, “1-Hydroxypyrido[2,3-d]pyrimidin-2(1H)-ones as novel selective HIV integrase inhibitors obtained via privileged substructure-based compound libraries” (Bioorg Med Chem, 2017)
Calls of active or inactive are those of the source. The rule behind the calls is not given here.

Experiments:
[1] = tested on: Human immunodeficiency virus 1; experiment: Antiviral activity against HIV1 3B infected in human MT4 cells assessed as inhibition of viral-induced cytopathic effect by MTT assay; type: functional, organism-based
Outline: (§1)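 MT-4 cells resuspended at 6×10^5 cells/mL and infected with HIV-1 IIIB or HIV-2 ROD at 100-300 CCID50. Compounds tested as serial five-fold dilutions in triplicate wells. Viability read by MTT reduction at 540 and 690 nm after 5 days. Median OD of two or three wells used. EC50 is the concentration giving 50% protection from viral cytopathicity.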

[2] = tested on: Human immunodeficiency virus 2; experiment: Antiviral activity against HIV2 ROD […] infected in human MT4 cells assessed as inhibition of viral-induced cytopathic effect by MTT assay; type: functional, organism-based, ISOLATE ROD; outline: as §1
[3] = (§2) Cytotoxic activity against mock-infected human MT4 cellls assessed as reduction in cell viability by MTT assay; type: cell-based; settings: mock-infected MT4 cells
Outline: (§3)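 Mock-infected MT-4 cells (6×10^5 cells/mL) run in parallel with infected wells. Compounds tested as serial five-fold dilutions in triplicate. Viability read by MTT at 540/690 nm after 5 days, using the median OD of two or three wells. CC50 is the concentration reducing mock-infected cell viability by 50%. '>' marks the highest concentration tested that was non-cytotoxic.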

[4] = Selectivity index, ratio of CC50 for cytotoxic activity against mock-infected human MT4 cells to EC50 for antiviral activity against HIV1 3B infected in human MT4 cells; type: toxicity, cell-based; settings: mock-infected (CC50) and HIV1 3B infected (EC50)
Outline: (§4)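 SI calculated as CC50 (mock-infected MT-4, MTT, 5 days) divided by EC50 against HIV-1 IIIB or HIV-2 ROD in MT-4 cells measured in the same MTT cytoprotection assay.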

[5] = Selectivity index, ratio of CC50 for cytotoxic activity against mock-infected human MT4 cells to EC50 for antiviral activity against HIV2 ROD […] infected in human MT4 cells; type: toxicity, cell-based; settings: mock-infected (CC50) and HIV2 ROD infected (EC50); outline: as §4
MT4 = experiment: as §2; type: cell-based; settings: mt4; outline: as §3
[6] = target: Human immunodeficiency virus type 1 reverse transcriptase (Human immunodeficiency virus 1) (UniProt Q72547); experiment: Inhibition of RNase H inhibition activity of HIV-1 BH10 reverse transcriptase expressed in Escherichia coli at 100 uM pre-incubated for 5 mins before [32P]-labeled template primer 31Trna/21P addition by polyacrylamide gel electrophoresis method
Outline: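 Recombinant WT HIV-1 BH10 RT (20-40 nM) preincubated with compound for 5 min at 37°C. Buffer: 50 mM Tris-HCl pH 8.0, 50 mM NaCl, 5 mM MgCl2, 5% DMSO. Reactions started with 25 nM 5'-[32P]-labeled 31Trna/21P template-primer. Sampled from 0 to 4 min at 37°C, quenched with EDTA/formamide, and resolved by denaturing PAGE.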

[7] = Human immunodeficiency virus 1, 3B, MT4
[8] = Human immunodeficiency virus 2, ISOLATE ROD, MT4

inhibition [6]	Structure (SMILES)	EC50 [1, 7] [µM]	EC50 [2, 8] [µM]	CC50 [3] [µM]	selectivity ratio [4]	selectivity ratio [5]	EC50 [1] [µM]	EC50 [2] [µM]	CC50 (MT4) [µM]
	Cc1nnc(C(=O)NC(C)(C)c2nc(C(=O)NCc3ccc(F)cc3)c(O)c(=O)n2C)o1	0.0078	0.011	> 55.8					
	O=c1c2cc(Br)ccc2n(Cc2cn(Cc3ccc(Br)cc3)nn2)c(=O)n1O	> 21.8	> 21.8	21.8	< 1	< 1			
	O=c1nc(Nc2cccc(-c3cn(-c4cccc5ccccc45)nn3)c2)c2cccnc2n1O	27.1	69.4	> 279	> 10	> 4			
	O=c1nc(Nc2cccc(-c3cn(CCCc4ccccc4)nn3)c2)c2cccnc2n1O	26.1	> 239	239	9	< 1			
	O=c1nc(Nc2ccccc2-c2cn(Cc3ccc(F)cc3)nn2)c2cccnc2n1O	> 2.7	> 2.7	2.7	< 1	< 1			
	O=c1nc(Nc2cccc(-c3cn(Cc4ccc(F)cc4)nn3)c2)c2cccnc2n1O	0.92	2.82	> 291	> 318	> 103			
	O=c1nc(Nc2cccc(-c3cn(CCc4ccccc4)nn3)c2)c2cccnc2n1O	9.5	14.6	> 294	> 31	> 20			
	Cc1ccccc1Cn1cc(Cn2c(=O)n(O)c(=O)c3cc(Br)ccc32)nn1	> 17.8	> 17.8	17.8	< 1	< 1			
	O=c1c2cc(Br)ccc2n(Cc2cn(Cc3ccc(F)c(F)c3)nn2)c(=O)n1O	> 24.7	> 24.7	24.7	< 1	< 1			
	O=C(Cn1cc(-c2cccc(Nc3nc(=O)n(O)c4ncccc34)c2)nn1)c1ccc(F)cc1	3	> 273	> 273	> 91	1			
	O=c1c2cc(Br)ccc2n(Cc2cn(Cc3ccc(Cl)cc3)nn2)c(=O)n1O	> 24.1	> 24.1	24.1	< 1	< 1			
	O=c1c2cc(Br)ccc2n(Cc2cn(Cc3ccccc3)nn2)c(=O)n1O	> 23.7	> 23.7	23.7	< 1	< 1			
	O=c1c2cc(Br)ccc2n(Cc2cn(Cc3ccc([N+](=O)[O-])cc3)nn2)c(=O)n1O	> 22.4	> 22.4	22.4	< 1	< 1			
	COc1cc2c(cc1Cc1cccc(Cl)c1F)c(=O)c(C(=O)O)cn2[C@H](CO)C(C)C	0.0023	0.0038	6.3					
	Cc1nnc(C(=O)NC(C)(C)c2nc(C(=O)NCc3ccc(F)cc3)c(O)c(=O)n2C)o1 [RALTEGRAVIR POTASSIUM]						0.0077	0.016	> 51.8
	O=c1c2cc(Br)ccc2n(Cc2cn(Cc3cccc(F)c3)nn2)c(=O)n1O	> 24.9	> 24.9	24.9	< 1	< 1			
	O=c1c2cc(Br)ccc2n(Cc2cn(Cc3ccccc3Cl)nn2)c(=O)n1O	> 22.3	> 22.3	22.3	< 1	< 1			
Active	O=c1c2cc(Br)ccc2n(Cc2cn(Cc3ccc(F)cc3)nn2)c(=O)n1O	> 25.1	> 25.1	25.1	< 1	< 1			
	Cc1cccc(Cn2cc(Cn3c(=O)n(O)c(=O)c4cc(Br)ccc43)nn2)c1	> 24	> 24	24	< 1	< 1			
	O=C(Cn1cc(-c2cccc(Nc3nc(=O)n(O)c4ncccc34)c2)nn1)Nc1ccc(C(F)(F)F)cc1	> 239	> 239	> 239	1	1			
	O=C(Cn1cc(-c2cccc(Nc3nc(=O)n(O)c4ncccc34)c2)nn1)Nc1ccc(F)cc1	232	> 265	> 265	> 1	1			
	Cc1ccc(Cn2cc(-c3ccccc3Nc3nc(=O)n(O)c4ncccc34)nn2)cc1	> 1.1	> 1.1	1.1	< 1	< 1			
	O=C(Cn1cc(-c2cccc(Nc3nc(=O)n(O)c4ncccc34)c2)nn1)Nc1ccccc1	26.8	> 275	> 275	> 10	1			
